CHRM5 antagonist: antagonists of human muscarinic M5 receptor (CHRM5); P08912; CHO-hM5 cells, Fluo-8 calcium fluorescence, ACh EC80; inhibition, % at 3 µM; 360,000 compounds, 0.59% hits; AID 624040;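 active = inhibition above a per-plate cutoff, the mean of that plate's test compounds plus 3 SD, cut at about 27% in these data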
CHRM1 PAM: positive allosteric modulators of human M1 muscarinic receptor | P11229 | CHO-K1 hM1, Fluo-8 calcium fluorescence, ACh EC20; 0% = ACh EC20, 100% = maximal ACh | activation, % at 3 µM | 360,000 compounds, 0.088% hits; in the data active = activation above about 19%, passing the limit was not always enough
Target sequence (P11229 whole entry, looked up): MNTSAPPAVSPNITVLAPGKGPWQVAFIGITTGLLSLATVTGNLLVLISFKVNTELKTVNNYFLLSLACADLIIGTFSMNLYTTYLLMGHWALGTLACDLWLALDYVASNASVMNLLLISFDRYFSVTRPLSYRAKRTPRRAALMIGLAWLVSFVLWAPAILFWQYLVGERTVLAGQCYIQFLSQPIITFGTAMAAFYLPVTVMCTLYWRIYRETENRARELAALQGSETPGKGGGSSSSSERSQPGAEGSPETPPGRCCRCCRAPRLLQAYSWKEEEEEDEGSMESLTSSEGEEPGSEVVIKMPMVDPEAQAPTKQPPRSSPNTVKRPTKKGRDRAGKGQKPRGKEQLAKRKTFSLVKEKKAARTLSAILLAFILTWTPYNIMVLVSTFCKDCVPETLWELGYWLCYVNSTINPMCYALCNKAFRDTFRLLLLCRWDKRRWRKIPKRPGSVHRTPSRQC
M1 antag: blocks human M1 muscarinic receptor | 360,000 compounds, 1.3% hits | inhibition, % at 3 µM | CHO-K1 hM1, Fluo-8 calcium fluorescence, ACh EC80 antagonist;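 active = percent inhibition above its own plate's cutoff, namely the mean of that plate's compound wells plus 3 SD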;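 note: peak over basal fluorescence ratio during 140 s after agonist addition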
CHRM5 agonist: agonists of human muscarinic M5 receptor (CHRM5); P08912; CHO-K1 hM5 cells, Fluo-8 calcium fluorescence; 0% DMSO wells, 100% maximal acetylcholine response; activation, % at 3 µM; 360,000 compounds, 0.19% hits; AID 624037;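 active = activation above the run's mean over test compounds plus 3 SD, cut at about 23% in these data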;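 note: signal is peak over basal fluorescence ratio across the kinetic read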
M1 ag: agonists of human M1 muscarinic receptor; P11229; CHO-K1 hM1, Fluo-8 calcium fluorescence, agonist mode; 0% DMSO, 100% acetylcholine EC100; activation, % at 3 µM; 360,000 compounds, 0.33% hits; AID 588814;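 active = activation above the run's mean compound activation plus 3 SD, cut at about 16% in these data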;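 note: peak over basal fluorescence ratio within a 140 s kinetic read after compound addition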
M5 PAM: CHRM5 positive allosteric modulation; P08912; CHO-K1 hM5, Fluo-8 calcium, ACh EC20 PAM; 0% = ACh EC20, 100% = ACh EC100; activation, % at 3 µM; 360,000 compounds, 0.3% hits; AID 624038;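 active = activation above the run cutoff, the mean activation of all test compounds plus 3 SD, cut at about 18% in these data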
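system = human M5 receptor in CHO-K1 cells | compound = one concentration, 3 µM final (nominal) | schedule = Post-acetylcholine fluorescence recording 140 s | signal = Fluo-8 calcium dye fluorescence, kinetic read | benchmarks = low control EC20 acetylcholine (0%), high control EC100 acetylcholine (100%) | repeats = singlicate, one well per test compound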
Of the large screens only hits and unclear results are named; the others gave an inactive call. Shown are actives, neighbours in structure and some others; about 2% of the full set was active somewhere.

O=C(CNC(=S)NC(=O)c1ccc(Cl)cc1)c1ccccc1	CHRM1 PAM 32
CCNC(=O)C1(C)CCN(Cc2cccc(Oc3ccccc3)c2)C1 (stereo not given)	none
O=C(Nc1ccc(Cl)cc1)N1CCC(c2nc(-c3ccc(F)cc3)no2)CC1	CHRM5 antagonist 47, M1 antag 58
CC1(c2ccc3ccccc3c2)NC(=O)N(CC(=O)NCc2cccs2)C1=O (stereo not given)	none
CCCCNC(=O)c1ccc2c(c1)N(CC)C(=O)c1ccccc1S2(=O)=O	M1 antag 33
Cc1ccccc1OCC(=O)NNC(=S)NC(=O)c1ccco1	M1 ag 18
Cc1ccc(CSC(Nc2ccc(F)cc2)=C(C#N)C#N)cc1	CHRM5 antagonist 31
COc1ccc(C(=O)OCC[N+]2(C)CCCCC2)cc1	none
Cc1nc2c(OCC(=O)c3ccc(F)cc3)cccn2c1N(C)Cc1cccs1	none
COc1ccc2oc3cc(Cl)ccc3c(=O)c2c1	none
COCCNc1nc(NCc2ccc(C(C)C)cc2)c2sccc2n1	none
C=CCNc1nc2cc(-c3cccc(NC(C)=O)c3)sc2c(=O)n1C	none
C(=C\c1ccccc1)/CN1CCN(C(c2cccc3ccccc23)c2nnnn2C2CCCC2)CC1 (stereo not given)	CHRM5 antagonist 99, M1 antag 95
CC(C)Oc1cc(F)ccc1-c1cc(C(=O)Nc2cccc(C(F)(F)F)c2)[nH]n1	M1 antag 35
CCN1C(=O)C(CC(=O)Nc2ccccc2Cl)N(NC(=O)c2cccc(F)c2)C1=S (stereo not given)	none
CCOC(=O)C1(C)CCCN1C(=O)c1cccc(F)c1 (stereo not given)	none
COc1ccc(Cl)cc1C(=O)NNC(=S)NC(=O)c1ccc(F)c(F)c1	M1 ag 37
O=Cc1ccc(N2CCN(S(=O)(=O)c3ccc4c(c3)CC(=O)N4)CC2)cc1	none
Cn1c(CC(=O)Nc2ccc(Cl)c(Cl)c2)n[nH]c1=S	none
CON(C)C(=O)CCN(Cc1ccccc1)C(=O)OC(C)(C)C	M5 PAM 19
Cc1ccccc1OCCCc1c(C)n[nH]c1C	none
COc1ccc(Cl)cc1C(=O)NNC(=O)CCNC(=O)c1ccccc1	none
COc1ccc(C(CCNCc2ccc(OC(C)C)cc2)C(C)C)cc1 (stereo not given)	M1 antag 36
C=C1SC(Nc2c(C)cccc2C)=NC12CCCCC2	M1 antag 66
Cc1n[nH]c(C)c1CCCCOc1ccccc1F	none
Cc1ccc(S(=O)(=O)N(C)C)cc1NC(=O)C(C)N(C)Cc1sccc1C (stereo not given)	CHRM5 antagonist 30
C=CC[C@@H](CC(=O)NCCO)C(=O)NC[C@H](OC(=O)[C@@H](CC=C)Cc1ccc(F)cc1)c1ccccc1	M1 antag 53
COc1cccc(C(=O)N(C)CC2CCN(CCc3cccc(C(F)(F)F)c3)CC2)c1	none
c1ccc(Cc2noc(CN3CCCN(C4Cc5ccccc5C4)CC3)n2)cc1	CHRM5 antagonist 32, M1 antag 100
NC(=O)c1cccc(Nc2nc(C(N)COCc3ccccc3)cs2)n1 (stereo not given)	none
O=C(CSc1nc2ccccc2o1)Nc1ccc(N2CCOCC2)c(Cl)c1	CHRM5 antagonist 28
O=C(/C=C/c1ccccc1)NC(NC(=S)Nc1cc(Cl)ccc1Cl)C(Cl)(Cl)Cl (stereo not given)	CHRM5 antagonist 51
CC(=O)c1c(C)nn(CC(=O)NC2CCCN(Cc3ccc(CC(C)C)cc3)C2)c1C (stereo not given)	M1 antag 46.7
Cc1cccc(S(=O)(=O)N(C)C[C@H]2OCc3cnnn3CCCC(=O)N([C@H](C)CO)C[C@H]2C)c1	none
Cc1ccc(CC2(C)C(=O)Nc3c(Cl)cccc32)cc1 (stereo not given)	none
C=CC[C@@H](CC(=O)N[C@@H](CO)Cc1ccccc1)C(=O)NC[C@H](OC(=O)[C@@H](CC=C)Cc1ccc(F)cc1)c1ccccc1	none
CCN1CCN(c2ccc(NC(=O)c3ccc4c(c3)OCO4)cc2)CC1	none
CC(C)C[C@@H]1CC2=C(C(=O)OC(C)(C)O2)[C@H](c2ccc(Cl)cc2)O1	none (no result: CHRM1 PAM, M1 antag, M1 ag)
CN(C)c1cccc(Nc2ccc(-c3ccc(OC(F)(F)F)cc3)cn2)c1	none
COCCNc1nc(NCc2cccc(OC)c2OC)c2sccc2n1	none
c1ccc2cc(N3CCCCC3)ccc2c1	none
COc1ccc(-c2nc3c(Cl)cc(C(F)(F)F)cn3c2Cc2cccc(F)c2)cc1OC	none
CC(=O)NC(Cc1cccc(C)c1)C(=O)NC1CCN(C(=O)c2ccc([N+](=O)[O-])cc2)CC1 (stereo not given)	none
CC1=C/C(=N\OS(=O)(=O)c2ccccc2)C(C(C)C)=CC1=O	CHRM5 antagonist 79, CHRM5 agonist 27
CCc1cccc(NS(=O)(=O)c2c(C)nc3sc(CC)nn3c2=O)c1	CHRM5 antagonist 30, M1 antag 73
N#Cc1ccccc1C[C@H](N)C(=O)NC[C@H]1O[C@@H](n2ccc(N)nc2=O)[C@H](O)[C@@H]1O	none
COCCNC(=O)C1CCCN(Cc2ccc(C)cc2)CC1 (stereo not given)	none
CN(C)Cc1ccccc1CCc1ccccc1	CHRM5 antagonist 30, M1 antag 60
CCOC(=O)N1CCC(NC(=O)c2ccc(Cl)cc2)CC1	none
CC1(C(=O)Nc2ccc3c(c2)OCCO3)CN(S(C)(=O)=O)CC(=O)N1Cc1cccc(C(F)(F)F)c1 (stereo not given)	none (no result: CHRM1 PAM, M1 antag, M1 ag)
O=C(Nc1cc(S(=O)(=O)N2CCCCC2)ccc1O)c1ccccc1NS(=O)(=O)c1ccc(F)cc1	none
COc1ccc(Nc2nnc(Cc3ccncc3)c3ccccc23)c(OC)c1	M1 ag 51.5
C#Cc1cccc(Nc2nc(NC(C)C)nc3ccsc23)c1	none
N#C/C(=C\c1ccc(N2CCOCC2)o1)C(=O)NCCc1ccccc1	CHRM5 agonist 47, M1 ag 21
COc1ccccc1CNc1nc(NCc2cccc(OC)c2OC)c2sccc2n1	CHRM5 antagonist 31
COc1ccccc1CNc1nc(NCc2ccccc2F)c2sccc2n1	M1 antag 40
O=C(CCC1CCN(Cc2nccs2)CC1)Nc1ccccc1	CHRM5 antagonist 29
O=C(NCc1ccccn1)c1ccccc1OCc1ccccc1Cl	none
COc1ccccc1N1CCN(CCCCCCOc2ccc(F)cc2)CC1	CHRM5 antagonist 39
CN1CCN(C2Cc3ccccc3Sc3ccc(Cl)cc32)CC1 (stereo not given)	CHRM5 antagonist 54

Screening results: PubChem, The Scripps Research Institute Molecular Screening Center
